From ChEMBL document CHEMBL3758117, “Discovery of indeno[1,2-b]quinoxaline derivatives as potential anticancer agents” (Eur J Med Chem, 2016)
The source made the active and inactive calls. The rule behind the calls is not given here.

Assays:
[1] = Induction of apoptosis in human HuH7 cells assessed as upregulation of Bad expression at 1 to 10 uM after 24 hrs by Western blot analysis; assay type: functional, cell-based; conditions: Huh-7
[2] = Induction of apoptosis in human HuH7 cells assessed as upregulation of Bax expression at 1 to 10 uM after 24 hrs by Western blot analysis; assay type: functional, cell-based; conditions: Huh-7
Procedure, shortened: (§1)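 Huh-7 cells were treated with DMSO or compound at 1, 5 and 10 μM for 24 h. Cells were lysed in NP-40 buffer with protease and phosphatase inhibitors, and protein was measured by Bradford. Lysate protein was resolved by SDS-PAGE and transferred to PVDF. Membranes were blocked in 5% milk, probed with primary antibodies for 2 h and secondary antibodies for 30 min, and detected by ECL, with β-actin as loading control.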

[3] = target: Proto-oncogene tyrosine-protein kinase Src (Homo sapiens) (UniProt P12931); experiment: Inhibition of Src phosphorylation in human HuH7 cells at 1 to 10 uM after 24 hrs by immunoblot analysis; assay type: cell-based; conditions: Huh-7; procedure, shortened: as §1
Chain of Proto-oncogene tyrosine-protein kinase Src (Homo sapiens) (P12931 2-536 limits assumed): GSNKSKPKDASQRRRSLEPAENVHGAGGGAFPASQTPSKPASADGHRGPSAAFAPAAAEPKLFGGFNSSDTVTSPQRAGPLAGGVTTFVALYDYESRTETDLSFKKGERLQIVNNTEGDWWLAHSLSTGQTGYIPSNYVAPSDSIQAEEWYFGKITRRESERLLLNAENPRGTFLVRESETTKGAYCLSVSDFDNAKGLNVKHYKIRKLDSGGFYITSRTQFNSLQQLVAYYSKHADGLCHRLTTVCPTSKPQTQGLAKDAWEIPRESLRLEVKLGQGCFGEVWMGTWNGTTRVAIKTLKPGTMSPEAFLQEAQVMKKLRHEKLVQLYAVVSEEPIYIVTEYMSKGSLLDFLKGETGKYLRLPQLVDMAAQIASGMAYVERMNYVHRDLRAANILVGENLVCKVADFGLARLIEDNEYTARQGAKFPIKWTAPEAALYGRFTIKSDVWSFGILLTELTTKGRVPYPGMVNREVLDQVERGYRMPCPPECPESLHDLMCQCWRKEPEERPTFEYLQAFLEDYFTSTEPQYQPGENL

[4] = target: RAC-beta serine/threonine-protein kinase (Homo sapiens) (UniProt P31751); experiment: Inhibition of AKT2 phosphorylation in human HuH7 cells at 1 to 10 uM after 24 hrs by immunoblot analysis; assay type: cell-based; conditions: Huh-7; procedure, shortened: as §1
Chain of RAC-beta serine/threonine-protein kinase (Homo sapiens) (P31751 whole entry): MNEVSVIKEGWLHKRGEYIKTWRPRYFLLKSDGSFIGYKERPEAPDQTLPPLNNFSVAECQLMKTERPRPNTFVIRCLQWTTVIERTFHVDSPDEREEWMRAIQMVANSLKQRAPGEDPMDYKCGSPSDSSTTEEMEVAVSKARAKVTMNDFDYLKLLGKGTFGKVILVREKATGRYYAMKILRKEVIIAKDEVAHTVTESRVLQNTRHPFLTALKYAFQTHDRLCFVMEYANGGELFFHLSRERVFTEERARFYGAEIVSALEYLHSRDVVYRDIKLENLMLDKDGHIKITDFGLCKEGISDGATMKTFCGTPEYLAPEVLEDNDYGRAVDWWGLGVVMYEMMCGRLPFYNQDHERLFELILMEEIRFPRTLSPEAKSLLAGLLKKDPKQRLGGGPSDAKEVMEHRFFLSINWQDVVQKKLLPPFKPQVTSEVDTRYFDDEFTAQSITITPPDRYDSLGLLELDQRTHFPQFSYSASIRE

Huh-7 = experiment: Antitumor activity against human HuH7 cells xenografted in zebrafish assessed as reduction in tumor size after 24 to 48 hrs post injection by fluorescence microscopy; assay type: functional, cell-based
Procedure, shortened: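 About 100 Huh-7 cells were implanted into the yolk sac of anesthetized 48 hpf zebrafish embryos. Embryos were then kept in water containing compound at 0.1 to 2.0 μg/ml for 24 and 48 h post-injection. Embryos were imaged by fluorescence microscopy, with red fluorescence intensity taken as proportional to xenograft tumor size.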

MDA-MB-231 = experiment: Antiproliferative activity against human MDA-MB-231 cells after 72 hrs by XTT assay; assay type: functional, cell-based; conditions: MDA-MB-231, 72 h
Procedure, shortened: (§2)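 Cells kept as monolayers in DMEM with 10% FBS, penicillin, streptomycin and amphotericin at 37°C, 5% CO2. Seeded at 5 x 10³ cells/well and exposed to compound for 72 h in medium with 10% FBS. XTT plus electron-coupling reagent added, 4 h at 37°C, absorbance read at 492 nm. Percent of control growth uses mean absorbance (n = 3). The 50% value is taken from the linear portion of the curve.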

[5] = Antiproliferative activity against human H1299 cells after 72 hrs by XTT assay; assay type: functional, cell-based; conditions: NCI-H1299, 72 h; procedure, shortened: as §2
[6] = Antiproliferative activity against human PC3 cells after 72 hrs by XTT assay; assay type: functional, cell-based; conditions: PC-3, 72 h; procedure, shortened: as §2
MRC5 = experiment: Antiproliferative activity against human MRC5 cells after 72 hrs by XTT assay; assay type: cell-based; conditions: MRC5, 72 h; procedure, shortened: as §2
[7] = target: DNA topoisomerase 2-alpha (Homo sapiens) (UniProt P11388); experiment: Inhibition of human DNA topoisomerase 2-mediated relaxation of supercoiled pBR322 DNA at 100 uM after 30 mins by ethidium bromide staining based agarose gel electrophoresis
Chain of DNA topoisomerase 2-alpha (Homo sapiens) (P11388 whole entry): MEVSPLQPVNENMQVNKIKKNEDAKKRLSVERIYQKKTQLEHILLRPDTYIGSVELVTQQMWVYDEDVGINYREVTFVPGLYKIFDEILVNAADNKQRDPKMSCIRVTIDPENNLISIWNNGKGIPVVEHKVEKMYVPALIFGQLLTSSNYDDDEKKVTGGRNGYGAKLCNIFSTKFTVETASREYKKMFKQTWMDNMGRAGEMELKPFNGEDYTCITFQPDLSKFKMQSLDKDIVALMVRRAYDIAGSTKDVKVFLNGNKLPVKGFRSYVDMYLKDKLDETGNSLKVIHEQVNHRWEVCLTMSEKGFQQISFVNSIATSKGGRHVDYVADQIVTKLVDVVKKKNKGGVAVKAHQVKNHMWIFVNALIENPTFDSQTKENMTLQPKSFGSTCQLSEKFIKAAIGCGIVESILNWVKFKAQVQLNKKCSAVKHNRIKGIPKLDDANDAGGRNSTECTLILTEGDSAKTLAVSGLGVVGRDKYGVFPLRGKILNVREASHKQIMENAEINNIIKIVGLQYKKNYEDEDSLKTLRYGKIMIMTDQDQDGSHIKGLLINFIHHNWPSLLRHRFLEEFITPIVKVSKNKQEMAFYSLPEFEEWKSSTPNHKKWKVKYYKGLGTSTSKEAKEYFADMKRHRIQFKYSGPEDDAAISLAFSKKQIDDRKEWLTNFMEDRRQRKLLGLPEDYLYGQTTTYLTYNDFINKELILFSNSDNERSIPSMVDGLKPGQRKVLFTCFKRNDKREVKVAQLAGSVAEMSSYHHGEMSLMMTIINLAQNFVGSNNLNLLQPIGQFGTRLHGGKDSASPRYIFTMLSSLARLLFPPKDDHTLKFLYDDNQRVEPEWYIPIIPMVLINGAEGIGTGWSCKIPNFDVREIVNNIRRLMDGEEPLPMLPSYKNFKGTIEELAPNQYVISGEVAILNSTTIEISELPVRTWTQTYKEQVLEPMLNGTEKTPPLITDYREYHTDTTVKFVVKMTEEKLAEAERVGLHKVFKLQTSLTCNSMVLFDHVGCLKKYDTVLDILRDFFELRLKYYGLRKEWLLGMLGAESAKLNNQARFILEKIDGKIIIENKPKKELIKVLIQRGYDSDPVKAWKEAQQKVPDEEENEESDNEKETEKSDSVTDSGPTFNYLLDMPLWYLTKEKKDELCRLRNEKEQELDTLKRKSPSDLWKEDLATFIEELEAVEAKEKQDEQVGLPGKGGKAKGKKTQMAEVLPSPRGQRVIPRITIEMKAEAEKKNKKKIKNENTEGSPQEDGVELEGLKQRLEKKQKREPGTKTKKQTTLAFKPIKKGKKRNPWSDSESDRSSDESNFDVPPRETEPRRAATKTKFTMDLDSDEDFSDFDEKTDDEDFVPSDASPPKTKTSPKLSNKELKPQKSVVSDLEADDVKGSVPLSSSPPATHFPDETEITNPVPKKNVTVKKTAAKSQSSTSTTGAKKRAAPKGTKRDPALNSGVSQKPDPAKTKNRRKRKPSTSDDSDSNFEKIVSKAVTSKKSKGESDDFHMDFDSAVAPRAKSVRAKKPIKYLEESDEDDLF
Procedure, shortened: (§3)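 Human topo I or topo II (2 units) was reacted with 0.2 μg supercoiled pBR322 in 20 μl Tris-HCl pH 7.5 containing KCl, DTT, EDTA, MgCl2 and BSA, with DMSO held at 0.5%, for 30 min at 37°C. The reaction was stopped with SDS. Samples were run on 1% agarose in Tris-acetate/EDTA at 1.5 V/cm for 2-3 h and stained with ethidium bromide. Relaxation was quantified by densitometry of the supercoiled band area.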

[8] = target: DNA topoisomerase 2-alpha (Homo sapiens) (UniProt P11388); experiment: Inhibition of human DNA topoisomerase 2-mediated relaxation of supercoiled pBR322 DNA at 10 uM after 30 mins by ethidium bromide staining based agarose gel electrophoresis; procedure, shortened: as §3
[9] = Cell cycle arrest in human HuH7 cells assessed as accumulation at sub G1 phase at 10 uM for 24 hrs by propidium iodide staining based flow cytometry (reference value: 1.3 +/- 0.7%); assay type: functional; conditions: Huh-7
[10] = Cell cycle arrest in human HuH7 cells assessed as accumulation at G1 phase at 5 uM for 24 hrs by propidium iodide staining based flow cytometry (reference value: 62.1 +/- 1.4%); assay type: functional; conditions: Huh-7
[11] = Cell cycle arrest in human HuH7 cells assessed as accumulation at S phase at 10 uM for 24 hrs by propidium iodide staining based flow cytometry (reference value: 11.4 +/- 2.4%); assay type: functional; conditions: Huh-7
[12] = Cell cycle arrest in human HuH7 cells assessed as accumulation at G2/M phase at 1 uM for 24 hrs by propidium iodide staining based flow cytometry (reference value: 25.2 +/- 3.5%); assay type: functional; conditions: Huh-7
[13] = Cell cycle arrest in human HuH7 cells assessed as accumulation at G2/M phase at 10 uM for 24 hrs by propidium iodide staining based flow cytometry (reference value: 25.2 +/- 3.5%); assay type: functional; conditions: Huh-7
[14] = Downregulation of cyclin B1 expression in human HuH7 cells at 1 to 10 uM after 24 hrs by immunoblot analysis; assay type: functional, cell-based; conditions: Huh-7; procedure, shortened: as §1
[15] = Downregulation of cyclin D1 expression in human HuH7 cells at 1 to 10 uM after 24 hrs by immunoblot analysis; assay type: functional, cell-based; conditions: Huh-7; procedure, shortened: as §1
[16] = Induction of apoptosis in human HuH7 cells assessed as upregulation of activated caspase 7 at 1 to 10 uM after 24 hrs by Western blot analysis; assay type: functional, cell-based; conditions: Huh-7; procedure, shortened: as §1

Q: Which results are given for `CN(C)CCCNC(=O)c1cccc2nc3c(nc12)-c1ccccc1/C3=N\OCCCN(C)C.Cl`?
A: Activity [1]: Dose-dependent effect; Activity [2]: Dose-dependent effect; inhibition [3]: Active; inhibition [4]: Active; inhibition (Huh-7): Dose-dependent effect; IC50 (MDA-MB-231): 0.87 µM; IC50 [5]: 5.78 µM; IC50 [6]: 0.82 µM; IC50 (MRC5): 31.5 µM; inhibition call (active/not active) [7]: Active; topoisomerase 2 inhibition (active/not active) [8]: Active; Activity [9]: 23.4%; Activity [10]: 35.1%; Activity [11]: 38.4%; Activity [12]: 19.3%; Activity [13]: 7.8%; Activity [14]: Active; Activity [15]: Active; Activity [16]: Dose-dependent effect
